# Article PMC7072008 (ACS infectious diseases, 2020)
# Read-outs that look alike come from different tables or passages of the source.
# What was measured:
# [1] = system: S. mansoni adult worms; test: Brief; set-up: species or system Schistosoma mansoni
# [2] = system: S. mansoni juvenile worms; test: Ex vivo juvenile worm killing, continuous exposure; set-up: species or system Schistosoma mansoni
# [3] = molecular target: T1, TGR (DTNB reducing activity) (Schistosoma mansoni, UniProt Q962Y6); test: TGR inhibition confirmatory assay, DTNB reduction; type: biochemical
# T1 sequence (Q962Y6 1-598): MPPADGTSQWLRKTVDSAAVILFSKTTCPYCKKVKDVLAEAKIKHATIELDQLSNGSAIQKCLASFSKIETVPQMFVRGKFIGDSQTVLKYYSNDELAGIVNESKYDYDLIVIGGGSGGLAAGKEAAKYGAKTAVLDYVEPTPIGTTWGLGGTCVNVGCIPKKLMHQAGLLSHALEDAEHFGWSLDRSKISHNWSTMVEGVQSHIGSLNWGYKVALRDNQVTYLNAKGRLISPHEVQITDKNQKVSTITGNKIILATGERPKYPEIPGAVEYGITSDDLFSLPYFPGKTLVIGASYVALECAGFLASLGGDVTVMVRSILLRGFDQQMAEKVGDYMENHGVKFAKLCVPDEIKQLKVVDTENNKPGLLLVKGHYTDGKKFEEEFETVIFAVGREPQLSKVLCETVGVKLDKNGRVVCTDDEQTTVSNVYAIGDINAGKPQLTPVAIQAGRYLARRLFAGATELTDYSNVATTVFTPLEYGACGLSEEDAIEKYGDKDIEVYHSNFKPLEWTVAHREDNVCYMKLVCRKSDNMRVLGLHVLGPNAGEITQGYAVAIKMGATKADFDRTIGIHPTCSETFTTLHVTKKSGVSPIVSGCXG
# [4] = system: S. haematobium adult worms; test: Ex vivo adult worm killing, continuous exposure; conditions: 10 μM
# [5] = system: S. mansoni schistosomula; test: Schistosomula; set-up: species or system Schistosoma mansoni
# [6] = molecular target: T2, hGR (Homo sapiens, UniProt P00390); test: Inhibition of human glutathione reductase; type: biochemical; conditions: for Inhibition of hGR: at 2 mM (concentrations as high as 2 mM); for IC50: read-out: hGR IC50; for hGR IC50 fold higher than for TGR: selectivity TGR versus hGR
# T2 sequence (P00390 44-522): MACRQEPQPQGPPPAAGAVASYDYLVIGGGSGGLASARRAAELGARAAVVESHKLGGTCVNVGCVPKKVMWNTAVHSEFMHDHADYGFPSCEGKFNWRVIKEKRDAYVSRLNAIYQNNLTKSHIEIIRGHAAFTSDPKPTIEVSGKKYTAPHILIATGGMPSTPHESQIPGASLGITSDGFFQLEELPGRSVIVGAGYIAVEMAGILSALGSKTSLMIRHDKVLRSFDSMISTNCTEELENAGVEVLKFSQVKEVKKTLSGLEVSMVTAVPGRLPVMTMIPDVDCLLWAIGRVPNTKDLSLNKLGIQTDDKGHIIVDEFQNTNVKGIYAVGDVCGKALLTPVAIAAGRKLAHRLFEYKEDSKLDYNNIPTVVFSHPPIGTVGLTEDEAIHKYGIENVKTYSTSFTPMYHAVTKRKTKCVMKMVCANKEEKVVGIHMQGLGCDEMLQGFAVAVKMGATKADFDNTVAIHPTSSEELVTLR
# [7] = system: S. mansoni adult worms; test: Ex vivo adult worm killing, continuous exposure; set-up: species or system Schistosoma mansoni; conditions: for LD50 against S. mansoni adult worms: 5 days incubation, media and compounds replaced daily
# [8] = molecular target: T3, TGR (GSSG reducing activity) (Schistosoma mansoni, UniProt Q962Y6); test: TGR inhibition assay, GSSG reduction; type: biochemical; conditions: read-out: IC50 (GSSG); GSSG as substrate
# T3 sequence (Q962Y6 1-598): T1 sequence (Q962Y6 1-598)
# Method in brief: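 Recombinant wild-type S. mansoni TGR (selenoprotein) was expressed in E. coli BL21 (DE3) with a His-SUMO tag. The tag was removed, leaving Gly-Ser-His at the N-terminus. Inhibition was measured as enzymatic GSSG reduction, run in triplicate.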
# [9] = system: Schistosoma mansoni TGR; conditions: read-out: TGR IC50 qHTS, cited from earlier work
# [10] = cited from earlier work
# [11] = molecular target: T4, TGR (Schistosoma mansoni, UniProt Q962Y6); test: TGR dimer/monomer analysis by native PAGE; conditions: native PAGE after reaction with compound
# T4 sequence (Q962Y6 1-598): T1 sequence (Q962Y6 1-598)
# [12] = molecular target: TGR activities (DTNB and GSSG reduction) in S. mansoni adult worms (Schistosoma mansoni, UniProt Q962Y6); test: TGR activity in homogenates of treated worms; conditions: worms cultured in 50 μM compound, harvested before any worm death
# Method in brief: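 Adult S. mansoni from infected Swiss-Webster mice, about 10 worm pairs per 1 mL RPMI with 10% FCS, 10 mM glutamine and penicillin/streptomycin, pre-cultured 24 h. Exposed to 50 μM compound in DMSO, refreshed daily; DMSO controls. Worms collected at set times, washed, homogenized and centrifuged; protein measured. NADPH-dependent DTNB and GSSG reduction assayed in triplicate versus time-matched controls.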
# [13] = system: S. japonicum adult worms; test: Ex vivo adult worm killing, continuous exposure; conditions: 12.5 μM, 120 h
# [14] = system: Vero cells
# [15] = molecular target: T4, TGR; test: NADPH oxidase activity of inhibited TGR; type: biochemical; conditions: for H2O2 production compared with untreated TGR: Amplex Red and horseradish peroxidase
# [16] = molecular target: T4, TGR; test: NADPH-dependence and reversibility of TGR inhibition; type: biochemical; conditions: incubation with NADPH, activity 30 minutes and 3 hours after desalting
# [17] = system: Schistosoma mansoni; conditions: overnight exposure; cited from earlier work
# [18] = 20 μM, then 5 days in media without compound
# [19] = read-out: IC50 (DTNB), DTNB as substrate
# [20] = read-out: TGR IC50 Confirm, confirmatory assay
# [21] = PubChem BioAssay, ref AID485364
# [22] = 50 μM, then 5 days in media without compound
# [23] = 100 μM, then 5 days in media without compound
SMILES,"S. mansoni adult worm killing after 1 hr exposure [1, 18]","Sm juvenile, dead ([2]; 10 μM, 120 h)","IC50 [3, 19] [nM]","IC50 [3, 20] [nM]","Sm Somula, dead ([5]; 10 μM, 24 h)",Inhibition of hGR [6],LD50 against S. mansoni adult worms [7] [µM],IC50 [8] [nM],"IC50 [9, 21] [nM]","S. mansoni adult worm killing after 1 hr exposure [1, 22] [%]","S. mansoni adult worm killing after 1 hr exposure [1, 23] [%]",other results
COC(=O)CS(=O)(=O)c1nnc(C(Cc2ccccc2)NC(=O)OC(C)(C)C)o1 (stereo not shown) [Compound 1],60%,10 μM 120 h 39% d^‡,330 ± 70,330,10 μM 24 h 99% d^‡,did not inhibit,8.41,390 ± 70,–,–,–,"Adult worms Sh, dead ([4]; 144 h): 10 μM 144 h 67% d^‡"
CCN(c1ccccc1)S(=O)(=O)c1ccc(NC(=O)c2nc(S(C)(=O)=O)ncc2Cl)cc1 [Compound 2],40%,–,210 ± 20,210,10 μM 24 h 100% d^‡,did not inhibit,9.07,230 ± 30,398,–,–,"Sm juvenile, dead ([2]; 10 μM, 24 h): 10 μM 24 h 100% d^‡"
O=c1c(Cl)c(-n2cc(CO)nn2)cnn1-c1ccccc1 [Compound 3],about 10%,–,2840 ± 80,2840,10 μM 24 h 100% d^‡,19%,4.9,2490 ± 110,–,80,–,"Sm juvenile, dead ([2]; 10 μM, 48 h): 10 μM 48 h 100% d^‡; Adult worms Sh, dead ([4]; 96 h): 10 μM 96 h 100% d^‡; IC50 ([9]; ref Li et al. 2015 [18]): 6300 nM; Adult worms Sm, dead ([7]; 10 μM, 72 h): 10 μM 72 h 100% d^‡"
"O=[N+]([O-])c1ccc2c(c1)S(=O)(=O)C=C2 [Compound 4, Stattic]",about 10%,–,2010 ± 140,2010,10 μM 24 h 100% d^‡,–,7.08,2200 ± 200,–,100,–,"Tolerability in animal models ([10]; animal models of different diseases): well tolerated; Sm juvenile, dead ([2]; 10 μM, 72 h): 10 μM 72 h 100% d^‡; Monomer formation of TGR [11]: No evidence for monomer formation; IC50 [6]: 30700 nM; hGR IC50 fold higher than for TGR [6]: 15 fold; IC50 ([9]; ref Li et al. 2015 [18]): 5440 nM; Adult worms Sm, dead ([7]; 10 μM, 144 h): 10 μM 144 h 76% d^‡"
"COc1ccc([N+](=O)[O-])c(S(=O)(=O)c2ccc(Cl)cc2)n1 [Compound 5, TRi-1]",about 10%,10 μM 120 h 57% d^‡,60 ± 10,60,10 μM 24 h 100% d^‡,–,10.1,50 ± 10,100,60,–,Tolerability in animal models ([10]; in vivo): well tolerated; IC50 [6]: 104000 nM; hGR IC50 fold higher than for TGR [6]: 1700 fold
CCOC(=O)C(C(=O)OCC)c1cc(Br)c2noc3c2c1C(=O)c1ccccc1-3 [Compound 6],–,–,140 ± 10,140,–,25%,–,150 ± 20,631,–,–,"S. mansoni adult worm killing after 1 hr exposure ([1]; all concentrations tested (10, 20, 50, 100 μM)): no worm killing; Inhibition of TGR activity (DTNB and GSSG reduction) in worm homogenates [12]: ~ 60%"
Oc1ccc(CNc2cccc(C(F)(F)F)c2)c2cccnc12 [Compound 7],10%,–,90 ± 20,90,–,did not inhibit,18.2,130 ± 30,316,–,80,"Adult worms Sj, dead [13]: 12.5 μM 120 h no killing; Sm juvenile, dead ([2]; 12.5 μM, 120 h): 12.5 μM 120 h 8% d^‡; Cytotoxicity against mammalian cells compared with schistosome worms [14]: notable exception; Sm Somula, dead ([5]; 12.5 μM, 120 h): 12.5 μM 120 h 61% d^‡; H2O2 production compared with untreated TGR [15]: less H2O2 than untreated TGR; Induction of NADPH oxidase activity in TGR (NADPH consumption, superoxide production) ([15]; TGR 500 nM, NADPH 100 μM, 30 min, 20 μM for 1, 2, 5-8, 50 μM for 3 and 4, desalted): lowest NADPH oxidase activity; Decrease of NADPH consumption compared with uninhibited TGR ([15]; after treatment and desalting): about 50%; Adult worms Sm, dead ([7]; 12.5 μM, 120 h): 12.5 μM 120 h 43% d^‡"
COc1ccc(C(Nc2cc(C)ccn2)c2ccc3ccc(C)nc3c2O)cc1 (stereo not shown) [Compound 8],10%,10 μM 120 h 24% d^‡,130 ± 40,130,–,did not inhibit,12.4,330 ± 50,398,–,30,"Adult worms Sj, dead [13]: 12.5 μM 120 h 56% d^‡; Reversibility of TGR inhibition [16]: reversible inhibition; Sm Somula, dead ([5]; 10 μM, 120 h): 10 μM 120 h 20% d^‡; H2O2 production compared with untreated TGR [15]: same low amounts of H2O2 as untreated TGR; Adult worms Sm, dead ([7]; 12.5 μM, 120 h): 12.5 μM 120 h 53% d^‡"
"Cc1c(-c2cnccn2)ssc1=S [oltipraz, reference compound]",–,–,–,–,–,–,2,–,–,–,–,–
"O=C(C1CCCCC1)N1CC(=O)N2CCc3ccccc3C2C1 (stereo not shown) [praziquantel, reference compound]",–,–,–,–,–,–,0.5,–,–,–,20,LD50 of praziquantel [17]: 40 µM
